Measurements: publication PMC6453127 (Biochimica et biophysica acta. General subjects, 2017)
“Also recorded” adds a separate entry of the source.

Columns and labels:
DU-145 = experiment: NCI-60 screen, DU-145 prostate cancer cell line; type: cell-based, human; conditions: NCI re-screen
Outline: (§1)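 NCI Developmental Therapeutics Program re-screen, 5-concentration dose response. Growth measured by SRB staining.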

Hsp70 = Hsp70 (Homo sapiens, UniProt P0DMV8); experiment: Transcreener ADP Hsp70 ATPase assay; type: biochemical; conditions: 0.5 μM Hsp70; up to 200 μM
Sequence of Hsp70 (P0DMV8 whole entry): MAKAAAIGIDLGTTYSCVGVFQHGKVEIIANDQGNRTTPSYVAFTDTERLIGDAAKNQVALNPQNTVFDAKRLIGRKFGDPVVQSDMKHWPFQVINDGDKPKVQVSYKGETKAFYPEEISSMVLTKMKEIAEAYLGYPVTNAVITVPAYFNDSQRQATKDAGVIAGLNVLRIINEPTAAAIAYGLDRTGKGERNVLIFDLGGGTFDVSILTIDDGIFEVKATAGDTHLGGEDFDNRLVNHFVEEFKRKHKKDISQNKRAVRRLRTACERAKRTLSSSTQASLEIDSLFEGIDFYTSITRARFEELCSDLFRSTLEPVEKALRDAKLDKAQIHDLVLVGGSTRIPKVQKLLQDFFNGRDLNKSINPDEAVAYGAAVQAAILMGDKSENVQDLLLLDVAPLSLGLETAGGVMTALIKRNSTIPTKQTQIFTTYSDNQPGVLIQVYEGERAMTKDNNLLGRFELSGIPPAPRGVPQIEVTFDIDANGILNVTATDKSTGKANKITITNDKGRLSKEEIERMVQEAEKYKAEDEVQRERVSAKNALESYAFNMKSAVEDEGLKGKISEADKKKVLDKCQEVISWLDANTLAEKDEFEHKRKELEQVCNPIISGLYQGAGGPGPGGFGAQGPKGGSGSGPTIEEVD
Outline: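 Stopped with EDTA stop-and-detect buffer containing ADP² antibody-IRDye QC-1 and 8 nM ADP Alexa594 tracer, 1 h at RT. Endpoint fluorescence intensity read. Three experiments, four-parameter logistic fit.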

GST-Hsp90α NTD [1] = biological target: T1, GST-Hsp90α NTD (Homo sapiens, UniProt P07900); experiment: BS3 crosslinking assay, GST-Hsp90α NTD; type: biochemical; conditions: 2 μM protein
Outline: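 2 μM protein buffer-exchanged into 50 mM NaPO₄ and 150 mM NaCl, then preincubated with compound for 1 h at room temperature. BS3 added at 66–200 μM final for 1 h at RT, then quenched with 50 mM Tris-HCl pH 7.5 for 15 min. Boiled in SDS dye, run on 10% SDS-PAGE, western-blotted and probed with anti-GST antibody.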

Hsp90 = experiment: Luciferase refolding assay in rabbit reticulocyte lysate; type: biochemical
Outline: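 Recombinant luciferase at 100 μg/mL in Tricine pH 7.8 buffer (MgCl₂, DTT, EDTA, 10% glycerol, 10 mg/mL BSA), heat-denatured at 41 °C for 30 min. Then added to rabbit reticulocyte lysate preincubated at 30 °C with compound. Aliquots taken every 15 min for 90 min into luciferase reagent and luminescence read. DMSO at 90 min set to 100%. Triplicate.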

LNCaP cells [2] = experiment: Western blot of Hsp90 clients and heat shock proteins in LNCaP cells; type: cell-based; conditions: 48 h
Outline: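 ATCC LNCaP cells kept in ATCC-recommended medium, authenticated and used within 20 passages. Cells treated for 48 h, trypsinised, PBS-washed and lysed in RIPA with protease inhibitors, 1 mM PMSF, 0.1% Triton X-100 and 1 mM DTT. Protein measured by Bradford before western blot. Band intensities of treated samples expressed as percentage of vehicle.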

BSA = BSA (Bos taurus, UniProt P02769); experiment: Crosslinking specificity control with BSA; type: biochemical
Sequence of BSA (P02769 25-607): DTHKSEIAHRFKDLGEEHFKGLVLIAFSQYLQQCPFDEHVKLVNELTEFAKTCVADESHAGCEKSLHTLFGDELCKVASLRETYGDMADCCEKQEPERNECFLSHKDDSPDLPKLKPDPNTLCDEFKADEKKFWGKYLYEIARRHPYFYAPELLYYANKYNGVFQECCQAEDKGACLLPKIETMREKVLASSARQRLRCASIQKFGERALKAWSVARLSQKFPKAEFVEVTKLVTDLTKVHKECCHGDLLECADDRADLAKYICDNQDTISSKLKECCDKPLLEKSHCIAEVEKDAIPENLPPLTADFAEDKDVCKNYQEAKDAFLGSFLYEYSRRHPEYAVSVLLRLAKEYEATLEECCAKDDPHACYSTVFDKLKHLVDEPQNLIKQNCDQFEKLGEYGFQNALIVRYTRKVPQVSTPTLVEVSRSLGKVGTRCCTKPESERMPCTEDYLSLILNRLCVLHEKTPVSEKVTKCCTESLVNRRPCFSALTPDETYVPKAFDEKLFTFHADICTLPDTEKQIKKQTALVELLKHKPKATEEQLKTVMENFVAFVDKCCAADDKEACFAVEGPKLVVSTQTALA

His6-Hsp90β CTD = His6-Hsp90β CTD (Homo sapiens, UniProt P08238); experiment: BS3 crosslinking dimerization/oligomerization assay, His6-Hsp90β CTD; type: biochemical; conditions: 2 μM protein; BS3 crosslinker
Sequence of His6-Hsp90β CTD (P08238 530-724): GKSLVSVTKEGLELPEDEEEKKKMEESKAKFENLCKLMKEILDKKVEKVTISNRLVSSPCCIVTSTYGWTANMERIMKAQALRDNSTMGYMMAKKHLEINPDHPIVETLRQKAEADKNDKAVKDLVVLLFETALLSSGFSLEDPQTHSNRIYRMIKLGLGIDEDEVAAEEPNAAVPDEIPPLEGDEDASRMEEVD

GST-Hsp90α NTD [3] = biological target: T1, GST-Hsp90α NTD; experiment: ATP-agarose pulldown, Hsp90 NTD; type: binding; conditions: 200 μM compound, 6 μM NTD
Hsp90α = Hsp90α (Homo sapiens, UniProt P07900); experiment: DARTs assay, full-length recombinant Hsp90α, pronase proteolysis; type: binding; conditions: 200 μM compound
GST-Hsp90α CTD [4] = biological target: T2, GST-Hsp90α CTD (Homo sapiens, UniProt P07900); experiment: ADH aggregation; type: biochemical
Outline: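 Reaction: 6.2 μM equine ADH, with or without 500 nM GST-Hsp90α CTD and compound. Aggregation induced at 55 °C, read as absorbance at 360 nm every minute for 90 min. The 90-min endpoint was used, with the mean of ADH alone set to 100%. Three independent experiments.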

GST-Hsp90α CTD (626–732) = GST-Hsp90α CTD (626–732) (Homo sapiens, UniProt P07900); experiment: DARTs assay with GST-Hsp90α CTD; type: binding; conditions: 200 μM compound
GST-Hsp90α CTD [5] = biological target: T2, GST-Hsp90α CTD; experiment: BS3 crosslinking assay, GST-Hsp90α CTD; type: biochemical; conditions: 2 μM protein; NSC145366 10 μM to 100 μM
GST-Hsp90α CTD [6] = biological target: T2, GST-Hsp90α CTD; experiment: ATP-agarose pulldown, Hsp90 CTD; type: binding; conditions: 200 μM compound, 6 μM CTD
Hsp90 CTD = experiment: DTT-induced insulin aggregation chaperone assay; type: biochemical; conditions: 100 μM compound; 10 μM Hsp90 CTD
Outline: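 200 μM insulin preincubated with 10 μM Hsp90 CTD, with or without compound, in 10 mM NaPO₄ and 100 mM NaCl at 30 °C for 1 h. Aggregation induced with 20 mM DTT and followed by absorbance at 650 over 40 min in a plate reader.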

GST-Hsp90α NTD (9–236) = GST-Hsp90α NTD (9–236) (Homo sapiens, UniProt P07900); experiment: DARTs assay with GST-Hsp90α NTD; type: binding; conditions: 200 μM compound
Lewis lung carcinoma = conditions: 3.12 mg/kg; Lewis lung carcinoma mouse model; ref http://dtp.cancer.gov; cited from earlier work
PC3 = experiment: NCI-60 screen, PC3 prostate cancer cell line; type: cell-based, human; conditions: NCI re-screen
Outline: as §1

full-length Hsp90α = full-length Hsp90α (Homo sapiens, UniProt P07900); experiment: BS3 crosslinking assay, full length Hsp90α; type: biochemical; conditions: 2 μM protein; BS3 crosslinker
Outline: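 Full-length Hsp90α used at 2 μM in 50 mM NaPO₄ and 150 mM NaCl, preincubated with compound for 1 h at room temperature. BS3 crosslinker added at 66–200 μM final for 1 h at RT, then quenched with 50 mM Tris-HCl pH 7.5 for 15 min. Analysed by 10% SDS-PAGE and western blot.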

[7] = mouse xenograft models; ref http://dtp.cancer.gov; cited from earlier work
LNCaP cells [8] = experiment: Cytotoxicity to LNCaP cells; type: cell-based; conditions: 5 μM; data not shown
Hsp90β [9] = biological target: T3, Hsp90β (Homo sapiens, UniProt P08238); experiment: Competitive displacement of FITC-GA; type: binding; conditions: competitor 3 nM to 3 μM; 60 nM Hsp90β, 5 nM FITC-GA
T3 sequence (P08238 whole entry): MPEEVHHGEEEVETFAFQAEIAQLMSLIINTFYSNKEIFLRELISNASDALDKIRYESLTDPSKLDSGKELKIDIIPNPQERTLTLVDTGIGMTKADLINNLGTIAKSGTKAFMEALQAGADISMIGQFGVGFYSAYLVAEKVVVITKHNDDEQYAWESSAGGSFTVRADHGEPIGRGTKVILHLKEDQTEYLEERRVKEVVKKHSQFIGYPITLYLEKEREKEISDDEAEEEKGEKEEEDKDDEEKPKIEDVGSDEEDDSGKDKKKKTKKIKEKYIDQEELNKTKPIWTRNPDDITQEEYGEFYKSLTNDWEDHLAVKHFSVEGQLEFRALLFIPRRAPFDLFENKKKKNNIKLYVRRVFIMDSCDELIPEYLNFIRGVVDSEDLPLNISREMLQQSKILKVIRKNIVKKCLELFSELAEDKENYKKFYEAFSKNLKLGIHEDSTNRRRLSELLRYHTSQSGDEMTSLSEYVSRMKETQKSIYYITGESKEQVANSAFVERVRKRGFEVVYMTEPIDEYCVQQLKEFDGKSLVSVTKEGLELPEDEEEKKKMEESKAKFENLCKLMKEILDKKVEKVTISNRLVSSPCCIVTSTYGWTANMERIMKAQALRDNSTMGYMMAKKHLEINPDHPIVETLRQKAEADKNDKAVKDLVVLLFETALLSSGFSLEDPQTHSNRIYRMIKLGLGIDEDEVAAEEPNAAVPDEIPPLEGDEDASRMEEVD

Hsp90β [10] = biological target: T3, Hsp90β; experiment: Transcreener ADP Hsp90 ATPase assay; type: biochemical; conditions: read-out: IC50, Hsp90β ATPase function; 0.5 μM Hsp90β, 250 μM ATP, 37 °C 30 min
Hsp90β [11] = biological target: T3, Hsp90β; experiment: Microscale thermophoresis; type: binding; conditions: read-out: Kd (MST); labeled Hsp90β 40 nM

SMILES: CC(C)(C)CC(C)(C)NCC(O)COc1ccc(C(C)(C)c2ccc(OCC(O)CNC(C)(C)CC(C)(C)C)cc2)cc1.Cl (stereo not drawn) [NSC145366, 1-(4-(2-(4-(2-hydroxy-3-(2,4,4-trimethylpentan-2-ylami-no)propoxy)phenyl)propan-2-yl)phenoxy)-3-(2,4,4-trimethylpentan-2-ylamino)propan-2-ol hydrochloride]
- GI50 (DU-145): 1380 nM
- inhibition of Hsp70 ATPase function (Hsp70): no inhibitory activity up to 200 μM
- oligomerization of GST-Hsp90α NTD (crosslinking) (GST-Hsp90α NTD [1]): no effect on oligomerization of the NTD
- level of inhibition of luciferase refolding compared with Cm A1 (Hsp90; 25 and 50 μM): greater than C-terminal inhibitor Cm A1
- luciferase refolding (luciferase activity vs vehicle) (Hsp90; rabbit reticulocyte lysate, 90 min): decreased luciferase activity as compared to vehicle treated lysates
- induction of classical heat shock response (Hsp70, Hsp27, Hsp40) (LNCaP cells [2]): not detectable
- AR expression level compared to DMSO (LNCaP cells [2]; 1 μM and 3 μM): 50%
- Akt expression (LNCaP cells [2]; 1 μM and 3 μM): do not show significant downregulation
- BRAF expression (LNCaP cells [2]; 1 μM and 3 μM): do not show significant downregulation
- BRCA1 expression level compared to DMSO (LNCaP cells [2]; 3 μM): 15%
- Hsp40 expression (LNCaP cells [2]; 3 μM): only appears to induce Hsp40 expression after 48 h cellular treatment at the highest concentration
- oligomerization of BSA (BSA): does not induce oligomerization of BSA
- oligomerization state of His6-Hsp90β CTD (crosslinking) (His6-Hsp90β CTD): even higher order oligomerized species; also recorded: CTD monomer band was eliminated
- inhibition of NTD binding to ATP-agarose (GST-Hsp90α NTD [3]): does not disrupt NTD or CTD binding to ATP
- protection of Hsp90α from pronase degradation (DARTs) (Hsp90α): protection of Hsp90α was clearly observed
- level of ADH aggregation, dose dependence (GST-Hsp90α CTD [4]; 10 μM to 40 μM): increases the level of ADH aggregation in a dose dependent manner
- inhibition of Hsp90 CTD chaperone (anti-aggregation) activity, ADH aggregation assay (GST-Hsp90α CTD [4]; 40 μM compound, 500 nM Hsp90 CTD, 55 °C, end point 90 min): completely eliminates CTD chaperone activity
- protection of Hsp90 CTD from pronase degradation (DARTs) (GST-Hsp90α CTD (626–732)): protects the Hsp90 CTD from pronase degradation
- oligomerization state of GST-Hsp90α CTD (crosslinking) (GST-Hsp90α CTD [5]): induced CTD oligomerization increases in a dose dependent manner
- inhibition of CTD binding to ATP-agarose (GST-Hsp90α CTD [6]): does not disrupt NTD or CTD binding to ATP
- inhibition of CTD chaperone activity, insulin aggregation (Hsp90 CTD): inhibits CTD chaperone activity
- protection of Hsp90 NTD from pronase degradation (DARTs) (GST-Hsp90α NTD (9–236)): no protection observed
- antitumor activity, treated/control (Lewis lung carcinoma): 68%
- GI50 (PC3): 1850 nM
- oligomerization state of full-length Hsp90α (crosslinking) (full-length Hsp90α): presence of a higher-order oligomer
- toxic dose [7]: ≥ 6.25 mg/kg
- cytotoxicity to LNCaP cells (LNCaP cells [8]): completely cytotoxic
- competition with FITC-GA binding to Hsp90β (Hsp90β [9]): does not compete with FITC-GA binding
- IC50 (Hsp90β [10]): ~109000 nM
- Kd (Hsp90β [11]): ~3800 nM
